From ChEMBL document CHEMBL3585281, “Antibacterial Labdane Diterpenoids from Vitex vestita” (2015)

How the values were obtained:
Assay type in all cases: functional
HCT-116 [1] = experiment: Cytotoxicity against human HCT116 cells assessed as growth inhibition at 10^-6 M after 72 hrs by MTS assay relative to control; details: HCT-116, 72 h, read-out: GI
Procedure, shortened: (§1)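 Cells from ATCC; HCT-116 grown in RPMI 1640 and MRC5 in DMEM, each with 10% FCS and 1% glutamine, 37 °C, 5% CO2. Seeded at 2.5 × 10^3 cells/well, cultured 24 h, then exposed to compounds at 1 and 10 μM final for 72 h. MTS read-out, absorbance 490 nm; percent index from treated/control OD490 × 100, three experiments.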

HCT-116 [2] = experiment: Cytotoxicity against human HCT116 cells assessed as growth inhibition at 10^-5 M after 72 hrs by MTS assay relative to control; details: HCT-116, 72 h, read-out: GI; procedure, shortened: as §1
MRC5 [3] = experiment: Cytotoxicity against human MRC5 cells assessed as growth inhibition at 10^-5 M after 72 hrs by MTS assay relative to control; details: MRC5, 72 h, read-out: GI; procedure, shortened: as §1
MRC5 [4] = experiment: Cytotoxicity against human MRC5 cells assessed as growth inhibition at 10^-6 M after 72 hrs by MTS assay relative to control; details: MRC5, 72 h, read-out: GI; procedure, shortened: as §1

Q: For `C=C1C[C@@H](O)[C@H]2C(C)(C)CCC[C@]2(C)[C@H]1C[C@H](O)C1=CC(=O)OC1O` (some centres undefined), which inhibition of growth at 1 µM (HCT-116 [1]) is on record?
A: The inhibition of growth at 1 µM was 0%.

Q: What about the inhibition of growth at 10 µM (HCT-116 [2]) of the same compound?
A: Its inhibition of growth at 10 µM is 66%.

Q: What about the inhibition of growth at 10 µM (MRC5 [3]) of the same compound?
A: Its inhibition of growth at 10 µM is 0%.

Q: And the inhibition of growth at 1 µM (MRC5 [4])?
A: The inhibition of growth at 1 µM was 0%.
